The values that follow come from ChEMBL document CHEMBL1125125, “Thiazolo[4,5-d]pyrimidine nucleosides. The synthesis of certain 3-beta-D-ribofuranosylthiazolo[4,5-d]pyrimidines as potential immunotherapeutic agents” (J Med Chem, 1990).

Series [1] concerns Mus musculus. The series can be described thus: Effect against semliki forest virus infection in mice at an ip dose of 100 mg/kg. To be noted: route intraperitoneal. It is filed as functional. The essentials:
(§1)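 Female Swiss Webster mice (about 20 g) received compound or placebo ip in aqueous 2% sodium bicarbonate as half-daily doses at -24 and -18 h before virus. […] Read-outs were survivors/total over 21 days and mean survival time of mice that died. Mice dying within a day or two of dosing were excluded. Significance was by two-tailed Fisher exact test.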

The species entered for series [2] is Mus musculus. Nature of the series: Ability to activate CBA/CaJ Mice spleen cells to proliferate in vitro by measuring new DNA synthesis in a [3H]thymidine incorporation assay at 0.05 mM. It counts as functional. Put shortly: (§2)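 Spleen cells from CBA/CaJ mice, 1 × 10^5 per 0.2 mL, cultured with compound for 48 h in total. [3H]thymidine (0.5 μCi/0.02 mL) was added after 24 h, then cells were harvested and uptake was counted in a β-counter. Results are CPM as mean ± SD of quadruplicate assays.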

The species named for series [3] is Mus musculus. The series can be described thus: Ability to activate CBA/CaJ Mice spleen cells to proliferate in vitro by measuring new DNA synthesis in a [3H]thymidine incorporation assay at 0.40 mM. It is filed as functional. The essentials: as §2
For series [4], the species on record is Mus musculus. The series can be described thus: Ability to activate CBA/CaJ Mice spleen cells to proliferate in vitro by measuring new DNA synthesis in a [3H]thymidine incorporation assay at 0.01 mM. It counts as functional. Put shortly: as §2
On the technique in general: Dividing cells build labelled thymidine or BrdU into new DNA.

The subject of series [5] is Mus musculus. Nature of the series: Effect against semliki forest virus infection in mice at an ip dose of 100 mg/kg; 0/12. It is filed as functional. The note with it: route intraperitoneal. Put shortly: as §1
For series [6], the species on record is Mus musculus. Nature of the series: Ability to activate CBA/CaJ Mice spleen cells to proliferate in vitro by measuring new DNA synthesis in a [3H]thymidine incorporation assay at 0.20 mM. It is filed as functional. Put shortly: as §2
For series [7], the system named is Mus musculus. The series can be described thus: Effect against semliki forest virus infection in mice at an ip dose of 200 mg/kg. It is filed as functional. To be noted: route intraperitoneal. Put shortly: as §1
The subject of series [8] is Mus musculus. The series can be described thus: Effect against semliki forest virus infection in mice at an ip dose of 200 mg/kg; 2/11. It counts as functional. The note with it: route intraperitoneal. Put shortly: as §1
Series [9] has as its system YAC-1. The series can be described thus: In vivo effect on murine NK cell activity in isolated CBA/CaJ mice spleen cells and cytotoxicity measured against YAC-1 cells at a targetor ratio 100:1. It is filed as functional, Mus musculus. Put shortly:
(§3)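 Female CBA/CaJ mice aged 6–8 weeks, two per group, received 150 mg/kg ip in 2% aqueous sodium bicarbonate as 75 mg/kg bid for one day; the placebo was vehicle. After 24 h, spleen cells were pooled and tested against YAC-1 targets in a 4-h 51Cr-release assay, in triplicate, at the stated effector:target ratio.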

For series [10], the species on record is Mus musculus. The series can be described thus: Ability to activate CBA/CaJ Mice spleen cells to proliferate in vitro by measuring new DNA synthesis in a [3H]thymidine incorporation assay at 0 mM. It is filed as functional. Put shortly: as §2
Series [11] deals with YAC-1. Nature of the series: In vivo effect on murine NK cell activity in isolated CBA/CaJ mice spleen cells and cytotoxicity measured against YAC-1 cells at a targetor ratio 50:1. It counts as functional, Mus musculus. The essentials:
as §3

In series [12] the test system is YAC-1. Nature of the series: (§4) In vivo effect on murine NK cell activity in isolated CBA/CaJ mice spleen cells and cytotoxicity measured against YAC-1 cells at a targetor ratio 100:1. It counts as organism-based. The note with it: mouse. The essentials: as §3
The subject of series [13] is Semliki Forest virus. Nature of the series: Effect against semliki forest virus infection in mice at an ip dose of 100 mg/kg; 6/12. It counts as functional. The note with it: route intraperitoneal. The essentials: as §1
For series [14], the system named is Semliki Forest virus. Nature of the series: Effect against semliki forest virus infection in mice at an ip dose of 200 mg/kg; 9/12. It counts as functional. The note with it: route intraperitoneal. The essentials: as §1
Series [15] has as its system YAC-1. Nature of the series: (§5) In vivo effect on murine NK cell activity in isolated CBA/CaJ mice spleen cells and cytotoxicity measured against YAC-1 cells at a targetor ratio 50:1. To be noted: mouse. It is filed as organism-based. Put shortly:
as §3

Series [16] has as its system Semliki Forest virus. Nature of the series: Effect against semliki forest virus infection in mice at an ip dose of 100 mg/kg. It counts as functional. To be noted: route intraperitoneal. The essentials:
as §1

Series [17] deals with Semliki Forest virus. Nature of the series: Effect against semliki forest virus infection in mice at an ip dose of 200 mg/kg. To be noted: route intraperitoneal. It counts as functional. The essentials:
as §1

Series [18] relates to YAC-1. The description is as §4. It is filed as functional, Mus musculus. The essentials: as §3
Series [19] relates to Semliki Forest virus. The series can be described thus: Effect against semliki forest virus infection in mice at an ip dose of 200 mg/kg; 3/12. The note with it: route intraperitoneal. It is filed as functional. The essentials:
as §1

Series [20] deals with YAC-1. The series is described as §5. It counts as functional, Mus musculus. The essentials:
as §3

Series [21] relates to Mus musculus. The series can be described thus: Effect against semliki forest virus infection in mice at an ip dose of 200 mg/kg''; 11/11. It counts as functional. To be noted: route intraperitoneal. The essentials: as §1
The test system of series [22] is Mus musculus. The series can be described thus: Effect against semliki forest virus infection in mice at an ip dose of 100 mg/kg; 4/9. To be noted: route intraperitoneal. It counts as functional. Put shortly: as §1
Series [23] concerns Semliki Forest virus. Nature of the series: Effect against semliki forest virus infection in mice at an ip dose of 100 mg/kg; 11/12. It is filed as functional. To be noted: route intraperitoneal. The essentials:
as §1

Series [24] concerns Semliki Forest virus. Nature of the series: Effect against semliki forest virus infection in mice at an ip dose of 200 mg/kg; 11/12. It counts as functional. The note with it: route intraperitoneal. Put shortly:
as §1

Turning to `Nc1nc2c(nc(Br)n2[C@@H]2O[C@H](CO)[C@@H](O)[C@H]2O)c(=O)[nH]1`, the Mean survival time in series [1] was found to be 7.7 days; in [7], 7.1 days. Further, the CPM in [2] came out at 4835; in series [3], 16771; in series [4], 4387; in series [6] it was 9199; in series [10] it was 5204. Further, the Survivors in series [5] is on record as 0%; in [8] it was 18%. In addition, the figures for the Cytotoxicity in [9] and in [11] were 45.44% and 31.33%, respectively.
As for `Cn1c(=O)n(C2O[C@H](CO)[C@@H](O)[C@H]2O)c2nc(N)nc(O)c21` (stereo not given in full), the Cytotoxicity is reported as 57.89% in series [12] and 58.8% in series [15]. Further, the CPM in series [2] is listed as 35980; in [3] it was 94100; in [4], 6012; in series [6] it was 72000; in series [10] it was 2000. The Survivors in series [13] is 50%; in series [14] it was 75%. In addition, the figures for the Mean survival time in series [16] and in [17] were 7.7 days and 6.3 days, respectively.
`Nc1nc(O)c2nc(S)n([C@@H]3O[C@H](CO)[C@@H](O)[C@H]3O)c2n1`: the CPM in [2] was 5372; in series [3], 40690; in series [4], 3911; in series [6] it was 23092; in [10] it was 3633. Besides, the “% cytotoxicity” value in series [18] was found to be 61.33%; in series [20], 43.53%. Further, the Survivors in series [13] is given as 50%; in series [19], 25%. For the same compound, the Mean survival time was 8 days in series [16] and 7.5 days in series [17].
In the case of `Nc1nc(O)c2sc(=S)n(C3O[C@H](CO)[C@@H](O)[C@H]3O)c2n1` (stereo not given in full), the values for the Mean survival time in series [1] and in series [7] were 7 days and >21 days, respectively. In addition, the CPM in [2] is on record as 15711; in [3], 53493; in [4], 4230; in series [6] it was 43779; in series [10], 3111. Besides, the results for the Survivors in series [21] and in series [22] were 100% and 44%, respectively. The Cytotoxicity in [9] was found to be 41.38%; in series [11], 28.89%.
Turning to `Nc1nc2c(sc(=O)n2[C@@H]2O[C@H](CO)[C@@H](O)[C@H]2O)c(=O)[nH]1` [ISATORIBINE], the Cytotoxicity is 67.8% in series [12] and 74.8% in series [15]. Moreover, the CPM was found to be 54150 in [2]; 107000 in series [3]; 12000 in series [4]; 96680 in [6]; 2000 in series [10]. The Survivors in series [23] and in series [24] was 92% throughout. For the same compound, the Mean survival time came out at 8 days in [16] and 6 days in series [17].
